Experimental data from ChEMBL document CHEMBL4251630, “Hydroxymethyl bioisosteres of phenolic GluN2B-selective NMDA receptor antagonists: Design, synthesis and pharmacological evaluation” (Eur J Med Chem, 2018).

How the values were obtained:
Sus scrofa = species: Sus scrofa; assay: Displacement of [3H]-(+)-MK-801 from NMDA receptor PCP binding site in pig brain cortex membranes at 1 uM incubated for 120 mins measured for 5 mins by scintillation counting method relative to control; format: cell membranes
How it was run: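 Pig brain cortex membranes, about 100 µg protein, with 2 nM [3H]-(+)-MK-801 in 5 mM TRIS/1 mM EDTA, pH 7.5, at rt for 120 min. Test compound at 1 µM, in duplicate. Non-specific binding defined with 10 µM unlabeled (+)-MK-801. Filtration on polyethylenimine-soaked filtermats, then [3H] scintillation counting for 5 min per well. Value given as % inhibition of radioligand binding.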

[1] = target: T1, Glutamate receptor ionotropic, NMDA 2B (Homo sapiens, UniProt Q13224); assay: Displacement of [3H]Ifenprodil from GluN2B receptor (unknown origin) expressed in mouse L(tk-) cell membranes
How it was run: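 Dexamethasone-induced (4 µM, with 4 µM ketamine, 24 h) GluN1a/GluN2B L(tk-) cell membranes, about 20 µg protein. […] Filtration and 5-min [3H] counting. Ki by Cheng-Prusoff (Kd 7.6 nM). Mean ± SEM of three experiments, or a single run for weak binders.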

[2] = (§1) Antagonist activity at GluN2B/GluN1a receptor (unknown origin) expressed in mouse L(tk-) cells assessed as cytoprotection against glycine/(S)-glutamate-induced cell death preincubated for 30 mins followed by glycine/(S)-glutamate addition measured after 6 hrs by LDH assay; format: cell-based; conditions: Homo sapiens, LTK
How it was run: (§2)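 L(tk-) cells co-expressing GluN1a/GluN2B (1:5), dexamethasone-induced. Wells blocked with DMEM/1 % BSA. Cells preincubated with test compound at 5 concentrations (e.g. 4 x 10-5 to 10-9 mol/L), in at least triplicate, 30 min at 37 °C. Glutamate/glycine (20 µM each, solution) then added for 6 h at 37 °C. Supernatant LDH measured by diaphorase/lactate/NAD+/INT mix, 45 min at 37 °C, absorbance 485 nm. (S)-ketamine 4 x 10-5 mol/L was the positive control.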

[3] = target: T2, Sigma intracellular receptor 2 (Rattus norvegicus, UniProt Q5U3Y7); assay: Displacement of [3H]-di-o-tolylguanidine from sigma-2 receptor in rat liver membranes incubated for 120 mins measured for 5 mins by scintillation counting method; format: cell membranes, Membrane
T2 sequence (Q5U3Y7 whole entry): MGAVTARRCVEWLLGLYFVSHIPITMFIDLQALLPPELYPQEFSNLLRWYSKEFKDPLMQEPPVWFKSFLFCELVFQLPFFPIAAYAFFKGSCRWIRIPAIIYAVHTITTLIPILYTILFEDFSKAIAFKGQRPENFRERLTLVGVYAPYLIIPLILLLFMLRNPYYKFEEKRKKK

[4] = target: Sigma non-opioid intracellular receptor 1 (Cavia porcellus, UniProt Q60492); assay: Displacement of [3H]-(+)-pentazocine from sigma-1 receptor in guinea pig brain cortex membranes incubated for 120 mins measured for 5 mins by scintillation counting method; format: cell membranes
[5] = target: T1, Glutamate receptor ionotropic, NMDA 2B; assay: Displacement of [3H]Ifenprodil from GluN2B receptor (unknown origin) expressed in mouse L(tk-) cell membranes incubated for 120 mins measured for 5 mins by scintillation counting method
[6] = Selectivity ratio of Ki for sigma-1 receptor in guinea pig brain cortex membranes to Ki for GluN2B receptor (unknown origin) expressed in mouse L(tk-) cell membranes; format: cell-based
[7] = Selectivity ratio of Ki for sigma-2 receptor in rat liver membranes to Ki for GluN2B receptor (unknown origin) expressed in mouse L(tk-) cell membranes; format: cell-based
Homo sapiens = species: Homo sapiens; assay: as §1; format: cell-based; how it was run: as §2

Sigma non-opioid intracellular receptor 1, sequence (Q60492 whole entry): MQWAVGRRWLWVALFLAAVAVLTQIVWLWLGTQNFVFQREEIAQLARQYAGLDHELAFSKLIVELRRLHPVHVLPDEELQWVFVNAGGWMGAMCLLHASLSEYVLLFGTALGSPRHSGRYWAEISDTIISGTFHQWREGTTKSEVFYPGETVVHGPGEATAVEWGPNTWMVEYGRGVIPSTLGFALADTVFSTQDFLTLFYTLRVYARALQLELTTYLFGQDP
T1 sequence (Q13224 whole entry): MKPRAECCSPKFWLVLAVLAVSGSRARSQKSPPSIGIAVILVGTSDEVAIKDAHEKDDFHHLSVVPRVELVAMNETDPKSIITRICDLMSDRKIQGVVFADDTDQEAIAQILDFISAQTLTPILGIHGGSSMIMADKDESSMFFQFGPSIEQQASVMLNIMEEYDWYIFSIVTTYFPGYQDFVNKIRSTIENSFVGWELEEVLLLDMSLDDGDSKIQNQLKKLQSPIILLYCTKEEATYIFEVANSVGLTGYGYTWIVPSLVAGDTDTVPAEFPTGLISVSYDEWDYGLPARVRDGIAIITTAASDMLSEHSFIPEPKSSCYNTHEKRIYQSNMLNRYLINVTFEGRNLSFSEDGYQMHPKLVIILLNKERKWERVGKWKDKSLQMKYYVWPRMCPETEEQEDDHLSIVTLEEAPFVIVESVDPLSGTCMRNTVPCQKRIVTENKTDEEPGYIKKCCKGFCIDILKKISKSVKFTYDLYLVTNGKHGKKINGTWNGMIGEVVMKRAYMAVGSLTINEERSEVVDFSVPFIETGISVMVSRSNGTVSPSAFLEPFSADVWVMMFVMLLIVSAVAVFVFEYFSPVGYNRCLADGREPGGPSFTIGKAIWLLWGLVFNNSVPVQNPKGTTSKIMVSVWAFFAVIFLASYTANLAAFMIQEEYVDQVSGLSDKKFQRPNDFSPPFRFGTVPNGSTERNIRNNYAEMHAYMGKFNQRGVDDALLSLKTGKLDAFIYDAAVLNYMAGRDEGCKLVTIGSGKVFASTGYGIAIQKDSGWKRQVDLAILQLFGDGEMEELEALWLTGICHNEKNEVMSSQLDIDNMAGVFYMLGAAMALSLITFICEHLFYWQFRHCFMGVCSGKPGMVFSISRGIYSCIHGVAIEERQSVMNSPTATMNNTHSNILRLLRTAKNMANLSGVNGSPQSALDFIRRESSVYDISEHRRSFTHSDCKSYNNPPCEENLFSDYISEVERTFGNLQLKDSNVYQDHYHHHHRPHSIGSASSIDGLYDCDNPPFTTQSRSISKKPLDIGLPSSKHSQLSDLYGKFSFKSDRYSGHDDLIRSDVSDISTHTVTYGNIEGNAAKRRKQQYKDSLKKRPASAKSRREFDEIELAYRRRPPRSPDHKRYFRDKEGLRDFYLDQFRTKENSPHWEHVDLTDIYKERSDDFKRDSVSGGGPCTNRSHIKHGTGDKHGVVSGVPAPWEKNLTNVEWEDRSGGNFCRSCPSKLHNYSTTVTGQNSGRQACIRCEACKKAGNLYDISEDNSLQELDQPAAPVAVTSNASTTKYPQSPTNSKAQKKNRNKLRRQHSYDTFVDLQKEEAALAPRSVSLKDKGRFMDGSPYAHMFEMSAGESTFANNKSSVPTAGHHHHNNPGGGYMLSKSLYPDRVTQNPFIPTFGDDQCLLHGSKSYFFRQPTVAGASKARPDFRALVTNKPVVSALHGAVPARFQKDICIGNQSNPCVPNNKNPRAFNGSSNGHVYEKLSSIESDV

Row | SMILES | inhibition (Sus scrofa) | Ki [1] | IC50 [2] | Ki [3] | Ki [4] | Ki [5] | Ratio Ki [6] | Ratio Ki [7] | inhibition (Homo sapiens)
1 | Oc1ccc2c(c1)CCC(NCCCCc1ccccc1)CC2 (stereo not drawn) | 25% | 21 nM | 3000 nM | 96 nM | 211 nM |  |  |  | 
2 | OCc1ccc2c(c1)CCC(NCCCCc1ccccc1)CC2 (stereo not drawn) | 0% |  | > 100000 nM | 271 nM | 41 nM | 186 nM | 4 |  | 
3 | Oc1ccc2c(c1)CCC(NCCCc1ccccc1)CC2 (stereo not drawn) | 0% | 28 nM | 25000 nM | 32 nM | 123 nM |  |  |  | 
4 | OCc1ccc2c(c1)CCC(NCCCc1ccccc1)CC2 (stereo not drawn) | 0% |  | 5200 nM | 592 nM | 565 nM | 101 nM | 5 to 6 | 5 to 6 | Dose-dependent effect
5 | C[C@@H](CN1CCC(Cc2ccccc2)CC1)[C@@H](O)c1ccc(O)cc1 |  |  | 18 nM |  |  | 173 nM |  |  | 
6 | COc1ccc2c(c1)CC[C@@H](NCCCc1ccccc1)C[C@H]2O (relative stereo) |  | 16 nM |  |  |  |  |  |  | 
7 | CC(C(O)c1ccc(O)cc1)N1CCC(Cc2ccccc2)CC1 (stereo not drawn) [IFENPRODIL] |  |  | 590 nM |  |  |  |  |  | 
